Assay results pooled from the literature.
Each line is one published result; the experiments were not run side by side.
CYP1A1: Cytochrome P450 1A1 (CYP1A1, Homo sapiens, UniProt P04798)
Enoyl-[acyl-carrier-protein] reductase [NADPH] FabI: Enoyl-[acyl-carrier-protein] reductase [NADPH] FabI (Staphylococcus aureus, UniProt Q6GI75)
FOLH1: Glutamate carboxypeptidase 2 (FOLH1, Homo sapiens, UniProt Q04609)

| SMILES | target | assay | setting | Ki [nM] |
| --- | --- | --- | --- | --- |
| CC[C@H](C)[C@H](NC(=O)[C@H](CCC(=O)O)NC(=O)[C@H](CC(=O)O)NC(=O)CNC(=O)[C@H](CC(C)C)NC(=O)[C@H](CCCNC(=N)N)NC(=O)[C@H](CCCNC(=N)N)NC(=O)[C@H](CC(C)C)NC(=O)CNC(=O)[C@H](CCC(N)=O)NC(=O)[C@@H](NC(=O)[C@H](CCSC)NC(=O)[C@H](Cc1c[nH]c2ccccc12)NC(=O)[C@@H](NC(=O)[C@H](CCC(=O)O)NC(=O)[C@@H]1CCCN1C(=O)[C@H](CCCNC(=N)N)NC(C)=O)[C@@H](C)CC)[C@@H](C)O)C(=O)N[C@@H](CC(N)=O)C(=O)N[C@@H](C)C(=O)N[C@@H](Cc1ccc(O)cc1)C(=O)N[C@@H](Cc1ccc(O)cc1)C(=O)N[C@@H](C)C(=O)N[C@@H](CCCNC(=N)N)C(N)=O | Apoptosis regulator Bcl-2 (BCL2, Homo sapiens, UniProt P10415) | ligand displacement, FP | – | ~2900 |
| NCCCC[C@H](NC(=O)[C@@H]1CCCN1C(=O)[C@@H]1CSSC[C@H](NC(=O)CNC(=O)CNC(=O)CN)C(=O)N[C@@H](Cc2ccc(O)cc2)C(=O)N[C@@H](Cc2ccccc2)C(=O)N[C@@H](CCC(N)=O)C(=O)N[C@@H](CC(N)=O)C(=O)N1)C(=O)NCC(N)=O | Vasopressin V1a receptor (AVPR1A, Homo sapiens, UniProt P37288) | ligand displacement, radioligand | cell membranes | 1100 |
| C#Cc1ccc(-c2cc(=O)c3ccccc3o2)cc1 | CYP1A1 | enzyme activity, inhibitor, fluorescence | 6 min, pH 7.6 | 39 |
| CCn1c(-c2nc3cc(C(=O)N4CCC[C@@H](N)C4)cc(OC)c3n2C)cc2cccnc21 | Protein-arginine deiminase type-1 (PADI1, Homo sapiens, UniProt Q9ULC6) | enzyme activity, inhibitor | – | 570000 |
| CCc1cc(O)c(Oc2ccc(C(N)=O)cc2F)cc1F | Enoyl-[acyl-carrier-protein] reductase [NADPH] FabI | enzyme activity, inhibitor | – | 0.08 |
| O=C(O)CCC(NC(=O)NC(CCCCNC(=O)CCCCCCC(=O)NCCCCC(NC(=O)C(Cc1ccccc1)NC(=O)C(Cc1ccccc1)NC(=O)CN1CCN(CC(=O)O)CCN(CC(=O)O)CCN(CC(=O)O)CC1)C(=O)O)C(=O)O)C(=O)O (stereo not drawn) | FOLH1 | enzyme activity, inhibitor, fluorescence | – | 1.23 |
| COc1cc(O)c(CC=C(C)C)c(O)c1C(=O)/C=C/c1ccc(O)cc1 | CYP1A1 | enzyme activity, inhibitor, fluorescence | 15 min, pH 7.4 | 110 |
| O=C(O)CCC(NC(=O)NC(CCCCNC(=O)CCCCCCC(=O)NC(CCCCNC(=O)CN1CCN(CC(=O)O)CCN(CC(=O)O)CCN(CC(=O)O)CC1)C(=O)OCc1ccccc1)C(=O)O)C(=O)O.[Ga+3] (stereo not drawn) | FOLH1 | enzyme activity, inhibitor, fluorescence | – | 29 |
| C[C@H]1Oc2cc(cnc2N)-c2c(nn(C)c2C#N)CN(C)C(=O)c2ccc(F)cc21 | Dual specificity mitogen-activated protein kinase kinase 1 (MAP2K1, Homo sapiens, UniProt Q02750) | cell-free assay | lysate | 128 |
| CCc1cc(O)c(Oc2ccccc2)cc1F | Enoyl-[acyl-carrier-protein] reductase [NADPH] FabI | enzyme activity, inhibitor | – | 0.09 |
| CC[C@H](C)[C@H](NC(=O)[C@H](CCC(=O)O)NC(=O)[C@H](CC(=O)O)NC(=O)CNC(=O)[C@H](CC(C)C)NC(=O)[C@H](CCCNC(=N)N)NC(=O)[C@H](CCC(N)=O)NC(=O)[C@H](CC(C)C)NC(=O)[C@H](CO)NC(=O)[C@H](CCC(N)=O)NC(=O)[C@@H](NC(=O)[C@H](CC(C)C)NC(=O)[C@H](Cc1c[nH]c2ccccc12)NC(=O)[C@@H](NC(=O)[C@H](CCC(=O)O)NC(=O)[C@@H]1CCCN1C(=O)[C@H](CCCNC(=N)N)NC(C)=O)[C@@H](C)CC)[C@@H](C)O)C(=O)N[C@@H](CC(N)=O)C(=O)N[C@@H](C)C(=O)N[C@@H](Cc1ccc(O)cc1)C(=O)N[C@@H](Cc1ccc(O)cc1)C(=O)N[C@@H](C)C(=O)N[C@@H](CCCNC(=N)N)C(N)=O | Bcl-2-like protein 2 (BCL2L2, Homo sapiens, UniProt Q92843) | ligand displacement, FP | – | 360 |
| O=c1cc(-c2ccccc2)oc2c1ccc1ccccc12 | CYP1A1 | enzyme activity, inhibitor, fluorescence | 6 min, pH 7.6 | 43 |
